Measured values collected from several papers.
Compare with care: the assays were run in different laboratories. In brackets after ≈: the same amount, converted by molar mass.

SMILES | target or system | assay | system | conditions | quantity | result
CN(c1ccccc1)S(=O)(=O)c1cc(C(=O)NCc2ccco2)ccc1Cl | human PBMC | cell migration | – | 10 µM | inhibition | 82%
C=C(CCC=C(C)C)[C@H]1CC[C@H]2[C@@H]3CCC4=CC(=O)CC[C@]4(C)[C@H]3CC[C@@]12C | Leishmania mexicana | parasite growth | – | 48 h, promastigote | IC50 | 30 µM
O=C(Oc1ccc(I)cc1)[c-]1cccc1.[Fe+2].c1cc[cH-]c1 | MCF-10A | cell growth or viability, MTT | – | 72 h | IC50 | 7 µM
CCCCCCCCCCCCCCCC(=O)N(C)[C@H](CO)C(=O)N[C@H](C)C(=O)NCC(=O)N(C)[C@@H]1C(=O)N[C@@H](C)C(=O)N[C@H](C(=O)O)Cc2ccc(O)c(c2)-c2cc1ccc2O | Latilactobacillus sakei | microbial growth | – | – | MIC | > 128 µg/mL
CCCCCCC/C=C/C(=O)N1C(=O)/C(=C(/C)O)C(=O)C1Cc1ccc(OC(C)(C)C)cc1 (stereo not drawn) | Burkholderia cepacia | microbial growth | ATCC25416 | – | MIC | > 200 µg/mL
COc1cc2c3c(n(CCCNCCO)c(=O)c2cc1OC)-c1cc2c(cc1C3=O)OCO2 | SN12C | cell growth or viability | – | – | GI50 | < 0.01 µM
CCCCCCC/C=C/C(=O)N1C(=O)/C(=C(/C)O)C(=O)C1Cc1ccc(O)cc1 (stereo not drawn) | Burkholderia cepacia | microbial growth | ATCC25416 | – | MIC | > 200 µg/mL
Cc1ccc(Cl)c(Nc2ccccc2C(=O)O)c1Cl | human PBMC | cell migration | – | 10 µM | inhibition | 100%
C/C(O)=C1\C(=O)C(CC(C)C)N(C(=O)CCCCCc2ccccc2)C1=O (stereo not drawn) | Burkholderia cepacia | microbial growth | ATCC25416 | – | MIC | > 200 µg/mL
CCCCCCCCCOc1ccc2[nH]cc(CCN)c2c1 | CAL-27 | cell growth or viability | – | 72 h | IC50 | 4.11 µM
CCCCCCC/C=C/C(=O)N1C(=O)/C(=C(\O)c2ccc(O)cc2)C(=O)C1CC(C)C (stereo not drawn) | Burkholderia cepacia | microbial growth | ATCC25416 | – | MIC | 100 µg/mL (≈ 234 µM)
CC(C)CCC[C@@H](C)[C@H]1CC[C@H]2[C@@H]3CCC4=CC(=O)CC[C@]4(C)[C@H]3CC[C@]12C | Leishmania mexicana | parasite growth | – | 48 h, promastigote | IC50 | 81 µM
